Assay outcomes as filed in PubChem BioAssay.
XBP1 UPR activ: activators of adaptive arm of unfolded protein response (XBP1); CHO-XBP1 luciferase reporter, IRE1-XBP1 UPR activation, luminescence; percent of tunicamycin response, DMSO as zero; activation, % at 20 µM; hit rate 0.33% among 330,000;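 active means versus positive control, 20 µM dose yields 30% or more activation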;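 further: 100% = tunicamycin at 10 µg/mL and 0% = DMSO only wells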
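Material: CHO-XBP1 cells stably carrying IRE1-XBP1-driven luciferase reporter | Medium: F12 with 10% serum | Compound dosing: 20 µM single concentration, DMSO 1% | Incubation: Overnight seeding at 37 °C, 6 h compound treatment at 37 °C | Detection: Steady-Glo luminescence read | Read-out basis: % activation of reporter signal versus tunicamycin and DMSO controls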
CHOP inhibitor: blocks CHOP induction under ER stress; CHO-K1 CHOP-promoter luciferase, tunicamycin-induced, 15-18 h; hit rate 3.8% among 220,000; inhibition, % at 10 µM;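 active means compounds that reduced the stress-induced luciferase reporter signal by more than about 70% of percent inhibition, limit read from the data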;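 further: 0% = tunicamycin plus vehicle and 100% = wells without tunicamycin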
CHOP UPR activ: activators of apoptotic arm of unfolded protein response (CHOP). hit rate 0.34% among 330,000. CHO-CHOP luciferase reporter, UPR activation, luminescence; percent of tunicamycin response over DMSO baseline. activation, % at 10 µM;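 active means at 10 µM dose, activation of 40% or more, normalized to positive control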;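 further: 100% = tunicamycin at 10 µg/mL and 0% = DMSO alone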
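Assay system: CHO-CHOP cells, stable luciferase reporter of PERK-eIF2a-CHOP signalling / Buffer or medium: F12 plus 10% serum / Compound dosing: one dose, 10 µM in 0.5% DMSO / Times: 6 h compound treatment, 37 °C / Technique: luciferase luminescence / Read-out: % reporter activation, DMSO baseline versus tunicamycin full activation / Benchmarks: tunicamycin and DMSO controls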
PvdQ acylase: P. aeruginosa PvdQ acylase inhibition. purified PvdQ acylase, fluorescence plate reader. inhibition, % at 10 µM. hit rate 0.063% among 340,000. AID 488965; in the data active means inhibition above about 30%, passing the limit was not always enough;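 further: 0% = vehicle neutral wells and 100% = reference inhibitor wells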
CHOP inh conf: confirmation of CHOP induction inhibitors. shares compounds with CHOP inhibitor. hit rate 45% among 2,100. inhibition, % at 10 µM. CHO-CHOP promoter luciferase reporter, tunicamycin-induced, luminescence;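 active means mean of three repeat readings of reporter signal inhibition above a set limit, cut at about 70% in these data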;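 further: 0% = tunicamycin plus vehicle and 100% = wells lacking tunicamycin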
UPR CHOP confirm: apoptotic UPR (CHOP) activation, confirmed; shares compounds with CHOP UPR activ; CHO-CHOP cells, CHOP-luciferase reporter luminescence; percent of tunicamycin response, DMSO as zero; activation, % at 10 µM; AID 463112; hit rate 64% among 1,000; in the data active means activation above about 33%;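 further: 0% = DMSO wells and 100% = tunicamycin 10 µg/mL wells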
UPR XBP1 confirm: confirmation of adaptive unfolded protein response (XBP1) activators; shares compounds with XBP1 UPR activ; activation, % at 20 µM; hit rate 63% among 1,000; CHO-XBP1 IRE1-XBP1 luciferase reporter, luminescence;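 active means reporter signal at least 30% of the positive control's activation in two or more of four replicate wells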;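 further: plate controls were DMSO negative control for no effect and tunicamycin 10 µg/mL positive control for full effect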
* = called active by the depositor; x = no result shown. Shown is part of a subset that was picked to be rich in hits.

SMILES	XBP1 UPR activ	CHOP inhibitor	CHOP UPR activ	PvdQ acylase	UPR CHOP confirm	others
O=C(NC(Cc1cnc[nH]1)C(=O)O)c1ccccc1 (centres undefined)	-1	10	0	-8	x
CC(C)N1C(=O)/C(=C/C=C/c2ccco2)C(=O)N(Cc2ccco2)C1=O	8	16	45*	-13	156*
Cc1ccc(NC(=O)CN2C(=O)CN=C(c3ccccc3)c3cc(Cl)ccc32)cc1	-2	107*	0	4	x	CHOP inh conf=34
CCCCn1c(NS(=O)(=O)c2ccc(C)cc2)c(C(=O)OCC)c2nc3ccccc3nc21	8	20	1	-6	x
CC(C)(C)NCC(O)c1ccccc1Cl (centres undefined)	x	33	x	x	x
C=CCN1CC[C@]23c4c5ccc(O)c4O[C@@H]2/C(=N/N=C2\CC[C@@]4(O)C6Cc7ccc(O)c8c7[C@@]4(CCN6CC=C)[C@@H]2O8)CC[C@@]3(O)C1C5	x	8	x	x	x
O=C1NC(=O)N(CCC2=CCCCC2)C(=O)/C1=C\c1cccs1	8	94*	2	3	x
Cc1ccc(/C=C2\C(=O)NC(=S)N(c3ccc(F)cc3)C2=O)s1	-8	103*	393*	-12	17	CHOP inh conf=-158
CC(=O)[C@H]1CCC2C3CC[C@H]4C[C@H](O)CC[C@]4(C)C3CC[C@@]21C (some centres undefined)	x	-1	x	x	x
CN1CC[C@@]2(C)c3cc(O)ccc3N(C)C12 (some centres undefined)	x	9	x	x	x
Cc1c(C(=O)c2cccc3ccccc23)c2cccc3c2n1[C@H](CN1CCOCC1)CO3	29	-95	58*	-9	40*
c1ccc(C2NCCc3[nH]cnc32)cc1 (centres undefined)	1	-2	0	-12	x
CCOC(=O)c1c(-n2c(C)cc(/C=C3/C(=O)NC(=O)N(CC)C3=O)c2C)sc2c1CCCC2	-1	x	1	6	x
O=C1NC(=O)N(c2ccccc2)C(=O)/C1=C/c1ccc(Sc2ccccc2)o1	x	104*	x	-12	x	CHOP inh conf=-26
Cc1ccn2nc(S(=O)(=O)Nc3c(F)cccc3F)nc2n1	-3	18	0	-6	x
CC(C)CC1C(C#N)=C(N)Oc2c1c(=O)oc1ccccc21 (centres undefined)	-3	42	0	-10	x
Cc1cc(C)cc(N2C(=O)NC(=O)/C(=C\c3cccn3-c3ccccc3)C2=O)c1	-4	52	189*	-4	333*
CCCCn1c(N)c(C(=O)NCc2cccs2)c2nc3ccccc3nc21	-2	92*	-1	-15	x
CSc1ccc(C(=O)C2CCCN(Cc3cnc(SC)nc3)C2)cc1 (centres undefined)	0	-5	-1	15	x
COCCn1c(-c2ccccc2)cc(C(=O)O)c1C	2	x	2	7	x
COc1ccc(/C=C2/C(=O)N(Cc3ccco3)C(=O)N(C(C)C)C2=O)cc1	-2	-34	-2	-14	x
COc1ccc(CN2C(=O)NC(=O)/C(=C\c3ccco3)C2=O)cc1	4	105*	0	-2	x	CHOP inh conf=-29
COc1ccc(-n2c(/C=C/c3ccc(O)c(OC)c3)nc3ccccc3c2=O)cc1	2	x	4	3	x
CCOC(=O)c1c(-n2c(C)cc(C=C3C(=O)NC(=S)NC3=O)c2C)sc2c1CCCC2	4	107*	185*	-5	-11	CHOP inh conf=140*
CC12CCC3C(CCC4=C(O)C(=O)CCC43C)C1CCC2=O (centres undefined)	x	-21	x	x	x
SMILES	XBP1 UPR activ	CHOP inhibitor	CHOP UPR activ	PvdQ acylase	UPR CHOP confirm	others
CCCCn1c(NC(=O)c2ccco2)c(C(=O)OCC)c2nc3ccccc3nc21	40*	-51	47*	-7	1	UPR XBP1 confirm=-1
Nc1ncnc2c1ccn2[C@@H]1O[C@H](CO)[C@@H](O)[C@H]1O	-6	x	-4	0	x
O=c1[nH]c(=S)n(C2CC2)c(O)c1C=Nc1cccc(C(F)(F)F)c1	23	95*	46*	-6	36*
CCCCCn1c(N)c(C(=O)NCc2cccs2)c2nc3ccccc3nc21	2	68	-3	x	x
C[C@H]1O[C@H]1P(=O)(O)O	-9	0	0	2	x
CCn1c(O)c(N=Nc2cccc(S(=O)(=O)N3CCOCC3)c2)c(=O)n(CC)c1=S	-1	13	41*	-3	5
COc1cc(/C=C/[N+](=O)[O-])ccc1O	-3	63	189*	-2	54*
O=C1NC2NC(=O)N([N+](=O)[O-])C2N1 (centres undefined)	-2	6	1	x	x
OC(c1ccccc1)(c1ccccc1)C1CN2CCC1CC2 (centres undefined)	0	2	-1	-14	x
CC(C)OS(C)(=O)=O	-1	x	0	-12	x
COc1ccc(N2C(=O)/C(=C/C=C/c3ccccc3[N+](=O)[O-])C(=O)NC2=S)cc1	-7	-143	355*	x	90*
S=P(Nn1cnnc1)(c1ccccc1)c1ccccc1	-2	2	-1	-4	x
CCN1/C(=C\C=C\C2=[N+](CC)c3ccccc3C2(C)C)C(C)(C)c2ccccc21	3	103*	46*	-1	24	CHOP inh conf=140*
C=CCN1C(=O)/C(=C/c2ccc(N3CCOCC3)o2)C(=O)NC1=S	4	-52	2	-15	x
COc1cccc(N2C(=O)/C(=C/c3ccc(C)o3)C(=O)NC2=S)c1	-1	x	262*	-16	0
CN(CCc1ccccc1)Cc1c[nH]c2ccccc12	5	x	88*	10	20
O=c1c2ccccc2nc(N2CCCC2)n1-c1ccc(Cl)cc1	-4	23	-1	-13	x
CCc1c(C(=O)OC)ncc2[nH]c3cc(OC)c(OC)cc3c12	x	4	x	x	x
CCCCCn1c(=O)c(C(=O)Nc2ncccc2C)c(O)c2ccccc21	36*	x	46*	-23	24
C=C1C(=O)O[C@@H]2C[C@@H](C)[C@@H]3C=CC(=O)[C@@]3(C)[C@@H](O)[C@H]12	-12	107*	-9	3	x	CHOP inh conf=119*
COc1ccc(-n2nc(C(F)(F)F)cc2-c2ccc(Cl)cc2)cc1	x	-8	x	x	x
CN1C(=O)/C(=C/c2cccn2-c2ccc3ccccc3c2)C(=O)NC1=S	116*	53	145*	-12	151*	UPR XBP1 confirm=-6
COc1ccc(N2C(=O)/C(=C/c3cccs3)C(=O)NC2=S)cc1	-7	104*	462*	-7	157*	CHOP inh conf=-141
CC(C)c1ccc(N2C(=O)NC(=O)/C(=C\C=C\c3ccco3)C2=O)cc1	-5	104*	250*	x	254*
